Test results: ChEMBL document CHEMBL5715946 (Chem Biol, 2010)
Activity calls are given as the source filed them. The calls are words filed in the database; no cut-off is given here.

Each molecule was assayed against Macrophage migration inhibitory factor (Rattus norvegicus) (UniProt P30904) (assay: Binding affinity to MIF in Wistar rat isolated heart by chromatography). Details: not given.
Assay type: tissue-based
Target sequence in this assay (P30904 2-115 limits assumed): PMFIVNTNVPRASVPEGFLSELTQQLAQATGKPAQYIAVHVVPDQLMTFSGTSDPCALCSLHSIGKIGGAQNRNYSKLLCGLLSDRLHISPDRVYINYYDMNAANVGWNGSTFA

| SMILES | Activity |
| --- | --- |
| O=C(O)CCOCCCc1cccc(-c2nc(=O)c3ccccc3s2)n1 | Active |
| O=C(O)CCOCCCc1ccc(-c2nc(=O)c3ccccc3s2)nc1 | Active |

Each molecule was assayed against Macrophage migration inhibitory factor (Rattus norvegicus) (UniProt P30904) (assay: Binding affinity to MIF in Wistar rat isolated heart by Western blot analysis). Details: not given.
Assay type: tissue-based
How it was run: (§1)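 BTZO-12-type sensor chip probed with rat heart protein; bound protein recovered by microrecovery elution, then identified by silver staining and by western blot with anti-MIF antibody.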
Target sequence in this assay (P30904 2-115 limits assumed): as above

| SMILES | Activity |
| --- | --- |
| NCCCCCCNC(=O)c1cccc(-c2nc(=O)c3ccccc3s2)n1 | Active |

What follows are molecules tested on Antioxidant response element (assay: Induction of ARE activity in serum-deprived neonatal Wistar rat cardiomyocytes assessed as increase in HO-1 expression up to 400 nM measured after 24 hrs by Western blot analysis). Details: Cardiomyocyte.
Assay type: cell-based
How it was run: (§2)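 Neonatal rat cardiomyocytes exposed to samples or vehicle in M-199 with 1% penicillin-streptomycin, no serum, for 24 hr. GST Ya and HO-1 mRNA measured by real-time qPCR (mean ± SD, n = 3); protein by western blot with β-actin as control.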

| SMILES | Activity |
| --- | --- |
| O=C(O)CCc1cccc(-c2nc(=O)c3ccccc3s2)n1 | Active |
| Cc1cccc2c(=O)nc(-c3ccccn3)sc12 | inactive |

What follows are molecules tested against Macrophage migration inhibitory factor (Rattus norvegicus) (UniProt P30904) (assay: Induction of MIF-stimulated ARE activity in rat H9c2 cells assessed as increase in HO-1 expression at 3 uM incubated for 6 hrs by RT-qPCR analysis). Details: not given.
Assay type: cell-based
Target sequence in this assay (P30904 2-115 limits assumed): as above

| SMILES | Activity |
| --- | --- |
| Cc1cccc2c(=O)nc(-c3ccccn3)sc12 | inactive |

Each molecule was assayed against Macrophage migration inhibitory factor (Rattus norvegicus) (UniProt P30904) (assay: Binding affinity to MIF in Wistar rat isolated heart by SPR analysis). Details: not given.
Assay type: tissue-based
How it was run: as §1
Target sequence in this assay (P30904 2-115 limits assumed): as above

| SMILES | Activity |
| --- | --- |
| NCCCCCCNC(=O)c1cccc(-c2nc(=O)c3ccccc3s2)n1 | Active |
| Cc1cccc2c(=O)nc(-c3cccc(C(=O)NCCCCCCN)n3)sc12 | inactive |

What follows are molecules tested on Antioxidant response element (assay: Induction of ARE activity in serum-deprived neonatal Wistar rat cardiomyocytes assessed as increase in GST Ya expression up to 400 nM measured after 24 hrs by Western blot analysis). Details: Cardiomyocyte.
Assay type: cell-based
How it was run: as §2

| SMILES | Activity |
| --- | --- |
| O=C(O)CCc1cccc(-c2nc(=O)c3ccccc3s2)n1 | Active |
| Cc1cccc2c(=O)nc(-c3ccccn3)sc12 | inactive |

What follows are molecules tested on Antioxidant response element (assay: Induction of rat ARE activity expressed in rat H9c2 cells assessed as increase in ARE luciferase activity measured after 24 hrs by steady-glo luciferase Assay). Details: not given.
Assay type: cell-based
How it was run: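 H9c2 cells transiently transfected with pGL3-ARE-Luc or pGL3-mARE-Luc, compound exposure 24 hr, luciferase read by Steady-Glo. MEC2.0 is the concentration giving a doubling of luciferase activity. Mean ± SD, n = 4.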

| SMILES | MEC2 | Activity |
| --- | --- | --- |
| O=C1NC(c2ccccn2)Sc2ccccc21 (stereo not drawn) [BTZO-4] | > 10 µM | – |
| O=c1nc(-c2ccccn2)sc2ncccc12 | > 10 µM | – |
| CCCCC/C=C/C=C1/C(=O)C=C[C@@H]1C/C=C\CCCC(=O)O | 7.3 µM | – |
| Cc1cc(C)c2sc(-c3ccccn3)nc(=O)c2c1 | > 10 µM | – |
| O=C(O)CCc1cccc(-c2nc(=O)c3ccccc3s2)n1 | 2.3 µM | Dose-Dependent Effect |
| NCCCCCCNC(=O)c1cccc(-c2nc(=O)c3ccccc3s2)n1 | 1.1 µM | – |
| O=C(O)CCOCCCc1cccc(-c2nc(=O)c3ccccc3s2)n1 | 2.2 µM | – |
| O=c1nc(-c2cccnc2)sc2ccccc12 | 0.8 µM | – |
| O=C(O)CCOCCCc1cccc(-c2nc(=O)c3cccnc3s2)n1 | > 10 µM | – |
| Cc1cccc2c(=O)nc(-c3cccc(C(=O)NCCCCCCN)n3)sc12 | > 10 µM | – |
| O=C(O)CCOCCCc1ccc(-c2nc(=O)c3ccccc3s2)nc1 | 1.6 µM | – |
| CC(C)(C)c1cc(O)ccc1O [E319] | 5.7 µM | – |
| C[S@+]([O-])CCCCN=C=S | 4.4 µM | – |
| COC(=O)CC1CC(c2ccc(O)cc2)=NO1 (stereo not drawn) | > 30 µM | – |
| O=C(O)CCOCCCc1cccc(C2NC(=O)c3ccccc3S2)n1 (stereo not drawn) | > 10 µM | – |
| Cc1cccc2c(=O)nc(-c3ccccn3)sc12 | > 10 µM | – |
| Cc1cc(C)c2sc(-c3cccc(CCCOCCC(=O)O)n3)nc(=O)c2c1 | > 10 µM | – |

What follows are molecules tested against Macrophage migration inhibitory factor (Rattus norvegicus) (UniProt P30904) (assay: Induction of MIF-stimulated ARE activity in rat H9c2 cells assessed as increase in GST Ya expression at 3 uM incubated for 24 hrs by RT-qPCR analysis). Details: not given.
Assay type: cell-based
Target sequence in this assay (P30904 2-115 limits assumed): as above

| SMILES | Activity |
| --- | --- |
| Cc1cccc2c(=O)nc(-c3ccccn3)sc12 | inactive |

The molecules below were run against Macrophage migration inhibitory factor (Rattus norvegicus) (UniProt P30904) (assay: Inhibition of recombinant rat MIF expressed in Escherichia coli BL21 (DE3) assessed as reduction in tautomerase activity at 30 uM using L-dopachrome carboxy-methyl ester as substrate by spectrophotometry relative to control). Details: not given.
How it was run: (§3)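 Purified recombinant rat MIF tautomerase assayed with purified L-dopachrome carboxy-methyl ester as substrate in pH 6.0 buffer; rate taken over the initial 30 s. Mean ± SD, n = 4.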
Target sequence in this assay (P30904 2-115 limits assumed): as above

| SMILES | inhibition |
| --- | --- |
| O=C1NC(c2ccccn2)Sc2ccccc21 (stereo not drawn) [BTZO-4] | 3% |
| O=c1nc(-c2ccccn2)sc2ncccc12 | 5% |
| O=C(O)CCc1cccc(-c2nc(=O)c3ccccc3s2)n1 | 14% |
| O=c1nc(-c2cccnc2)sc2ccccc12 | 12% |
| COC(=O)CC1CC(c2ccc(O)cc2)=NO1 (stereo not drawn) | 30% |
| Cc1cccc2c(=O)nc(-c3ccccn3)sc12 | 6% |

Each molecule was assayed against Macrophage migration inhibitory factor (Rattus norvegicus) (UniProt P30904) (assay: Binding affinity to rat C-terminal His-tagged MIF expressed in Escherichia coli BL21 (DE3) by SPR analysis). Details: not given.
How it was run: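 Sensor chip carrying immobilized BTZO-12; MIF (wild type or point mutants) passed over it and specific binding monitored by surface plasmon resonance.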

| SMILES | Activity |
| --- | --- |
| NCCCCCCNC(=O)c1cccc(-c2nc(=O)c3ccccc3s2)n1 | Active |
| Cc1cccc2c(=O)nc(-c3cccc(C(=O)NCCCCCCN)n3)sc12 | inactive |

What follows are molecules tested on Cardiac muscle cell (assay: Cytoprotective activity against serum deprivation-induced neonatal Wistar rat cardiomyocyte death assessed as increase in cell viability measured after 4 days by WST-8 assay). Details: time 4 day.
Assay type: functional
How it was run: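 Primary neonatal rat cardiomyocytes were isolated by proteinase digestion, with preplating to remove adherent non-myocytes. Death was induced by serum deprivation at low density (3×10^5 cells/ml) for 4 days with compound present. Viability was read by WST-8. MEC1.5 is the concentration giving a 50% rise in viability. n = 3.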

| SMILES | MEC1.5 |
| --- | --- |
| O=C1NC(c2ccccn2)Sc2ccccc21 (stereo not drawn) [BTZO-4] | >1000 nM |
| O=c1nc(-c2ccccn2)sc2ncccc12 | >1000 nM |
| Cc1cc(C)c2sc(-c3ccccn3)nc(=O)c2c1 | >1000 nM |
| O=C(O)CCc1cccc(-c2nc(=O)c3ccccc3s2)n1 | 39 nM |
| O=C(O)CCOCCCc1cccc(-c2nc(=O)c3ccccc3s2)n1 | 53 nM |
| O=c1nc(-c2cccnc2)sc2ccccc12 | 39 nM |
| O=C(O)CCOCCCc1cccc(-c2nc(=O)c3cccnc3s2)n1 | >1000 nM |
| Cc1c(C)c2c(c(C)c1O)CCC(C)(C(=O)O)O2 (stereo not drawn) [TROLOX] | 160000 nM |
| O=C(O)CCOCCCc1ccc(-c2nc(=O)c3ccccc3s2)nc1 | 39 nM |
| O=C(O)CCOCCCc1cccc(C2NC(=O)c3ccccc3S2)n1 (stereo not drawn) | >1000 nM |
| Cc1cccc2c(=O)nc(-c3ccccn3)sc12 | >1000 nM |
| Cc1cc(C)c2sc(-c3cccc(CCCOCCC(=O)O)n3)nc(=O)c2c1 | >1000 nM |

Each molecule was assayed on Rattus norvegicus (assay: (§4) Cardioprotective effect against ischemia reperfusion injury in Wistar rat myocardial infarction model assessed as reduction in infarct size at 10 mg/kg, ip administered 1 hr prior to LAD occlusion and 2 and 8 hr after reperfusion and measured after 24 hrs by Evans blue dye based assay relative to control). Details: time 25 hrs.
Assay type: functional
Parameters: scale not given: the % may be the effect or the level left
How it was run: (§5)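 Anaesthetized rats; LAD coronary occlusion 25 min followed by 24 hr reperfusion. Compound 10 mg/kg i.p. given 1 hr before occlusion and 2 and 8 hr after reperfusion; vehicle controls, n = 13. Area at risk given as % of LV, infarct size as % of area at risk. Mean ± SEM.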

| SMILES | Activity |
| --- | --- |
| O=C(O)CCc1cccc(-c2nc(=O)c3ccccc3s2)n1 | 45% |

What follows are molecules tested on Antioxidant response element (assay: Induction of rat ARE activity expressed in MIF-stimulated rat H9c2 cells assessed as increase in ARE luciferase activity at 1 uM measured after 24 hrs by steady-glo luciferase Assay). Details: not given.
Assay type: cell-based
How it was run: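 H9c2 cells transiently transfected with pGL3-ARE-Luc (rat GST Ya ARE) or mutant-ARE control plasmid, then treated with rMIF with or without 1 μM compound for 24 hr. Luciferase by Steady-Glo; mean ± SD, n = 4.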

| SMILES | Activity |
| --- | --- |
| Cc1cccc2c(=O)nc(-c3ccccn3)sc12 | inactive |

The molecules below were run on Rattus norvegicus (assay: as §4, with “area at risk” for “reduction in infarct size”, “(reference value: 46 +/- 3%)” for “relative to control”). Details: time 25 hrs.
Assay type: functional
How it was run: as §5

| SMILES | Activity |
| --- | --- |
| O=C(O)CCc1cccc(-c2nc(=O)c3ccccc3s2)n1 | 48% |

Each molecule was assayed on Antioxidant response element (assay: Induction of ARE activity in serum-deprived neonatal Wistar rat cardiomyocytes assessed as increase in HO-1 mRNA level up to 3 uM measured after 24 hrs by RT-qPCR analysis). Details: Cardiomyocyte.
Assay type: cell-based
How it was run: as §2

| SMILES | Activity |
| --- | --- |
| O=C(O)CCc1cccc(-c2nc(=O)c3ccccc3s2)n1 | Active |

These molecules were tested on Antioxidant response element (assay: Induction of ARE activity in serum-deprived neonatal Wistar rat cardiomyocytes assessed as increase in GST Ya mRNA level up to 3 uM measured after 24 hrs by RT-qPCR analysis). Details: Cardiomyocyte.
Assay type: cell-based
How it was run: as §2

| SMILES | Activity |
| --- | --- |
| O=C(O)CCc1cccc(-c2nc(=O)c3ccccc3s2)n1 | Active |

What follows are molecules tested against Macrophage migration inhibitory factor (Rattus norvegicus) (UniProt P30904) (assay: Binding affinity to MIF in Wistar rat isolated heart by silver staining based assay). Details: not given.
Assay type: tissue-based
How it was run: as §1

| SMILES | Activity |
| --- | --- |
| NCCCCCCNC(=O)c1cccc(-c2nc(=O)c3ccccc3s2)n1 | Active |

What follows are molecules tested against Macrophage migration inhibitory factor (Rattus norvegicus) (UniProt P30904) (assay: Inhibition of [3H]-BTZO-1 binding to recombinant rat C-terminal His-tagged MIF expressed in Escherichia coli BL21 (DE3) measured after 3 hrs by SPA). Details: not given.
Target sequence in this assay (P30904 whole entry, looked up): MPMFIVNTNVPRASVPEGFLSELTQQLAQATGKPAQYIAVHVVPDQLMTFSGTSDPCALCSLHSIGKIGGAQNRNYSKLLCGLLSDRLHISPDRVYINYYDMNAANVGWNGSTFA

| SMILES | IC50 |
| --- | --- |
| CCCCC/C=C/C=C1/C(=O)C=C[C@@H]1C/C=C\CCCC(=O)O | 3.6 µM |
| C[S@@+]([O-])CCCCN=C=S [L-SULFORAPHANE] | 25 µM |
| CC(C)(C)c1cc(O)ccc1O [E319] | 1.1 µM |

Each molecule was assayed against Macrophage migration inhibitory factor (Rattus norvegicus) (UniProt P30904) (assay: Binding affinity to recombinant rat MIF expressed in Escherichia coli BL21 (DE3) by chromatography). Details: not given.

| SMILES | Activity |
| --- | --- |
| O=C(O)CCOCCCc1cccc(-c2nc(=O)c3ccccc3s2)n1 | Active |
| O=C(O)CCOCCCc1cccc(-c2nc(=O)c3cccnc3s2)n1 | inactive |
| O=C(O)CCOCCCc1ccc(-c2nc(=O)c3ccccc3s2)nc1 | Active |
| O=C(O)CCOCCCc1cccc(C2NC(=O)c3ccccc3S2)n1 (stereo not drawn) | inactive |
| Cc1cc(C)c2sc(-c3cccc(CCCOCCC(=O)O)n3)nc(=O)c2c1 | inactive |

These molecules were tested against Macrophage migration inhibitory factor (Rattus norvegicus) (UniProt P30904) (assay: Inhibition of [3H]-BTZO-1 binding to recombinant rat C-terminal His-tagged MIF expressed in Escherichia coli BL21 (DE3) at 100 uM measured after 3 hrs by SPA relative to control). Details: not given.
Target sequence in this assay (P30904 whole entry, looked up): as above

| SMILES | inhibition |
| --- | --- |
| COC(=O)CC1CC(c2ccc(O)cc2)=NO1 (stereo not drawn) | 12% |

What follows are molecules tested against Macrophage migration inhibitory factor (Rattus norvegicus, UniProt P30904) (assay: Inhibition of recombinant rat MIF expressed in Escherichia coli BL21 (DE3) assessed as reduction in tautomerase activity using L-dopachrome carboxy-methyl ester as substrate by spectrophotometry). Details: not given.
How it was run: as §3

Sequence of Macrophage migration inhibitory factor (P30904 2-115 limits assumed): as the sequence (P30904 2-115 limits assumed) above

| SMILES | IC50 |
| --- | --- |
| CCCCC/C=C/C=C1/C(=O)C=C[C@@H]1C/C=C\CCCC(=O)O | 3.7 µM |
| C[S@@+]([O-])CCCCN=C=S [L-SULFORAPHANE] | 4.4 µM |
| CC(C)(C)c1cc(O)ccc1O [E319] | > 30 µM |
| COC(=O)CC1CC(c2ccc(O)cc2)=NO1 (stereo not drawn) | 68 µM |
